The source made the active and inactive calls. No cut-off for these calls is given here.

For the first experiment, the system named is HUVEC. As to the kind of experiment: Maximum stimulation of proliferation rate of human umbilical vascular endothelial cells (HUVECs) by the compound at a concentration of 0.6 mM. The experiment is classed as functional. The method in brief: (§1)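 Cultured human umbilical vein endothelial cells (normal, uninjured) exposed to compound over 0.1–1.5 mmol L⁻¹; viability by MTT, absorbance at 570 nm. Proliferation rate P(%) = (A − A0)/A0, with A0 the vehicle-treated control wells. The maximum P over the concentrations tested is reported. Mean ± SEM, n=6 wells.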
Regarding `Cc1nc(C)c(COC(=O)c2ccco2)nc1C`, the Pmax turned out to be 69.39%.
On the same count and under the same terms, the result for `Cc1nc(C)c(COC(=O)c2ccccc2)nc1C` reads 37%; that for `Cc1nc(C)c(COC(=O)c2ccccc2Cl)nc1C`, 32.1%.
Compound `Cc1nc(C)c(COC(=O)/C=C/c2ccccc2)nc1C` gave a Pmax of 77.32%.
`Cc1nc(C)c(CO)nc1C` yielded a Pmax of 28.03%.
`Cc1nc(C)c(C)nc1C` [LIGUSTRAZINE] returned a Pmax of 20.66%.

A further experiment deals with HUVEC. The experiment is described as follows: Maximum stimulation of proliferation rate of human umbilical vascular endothelial cells (HUVECs) by the compound at a concentration of 0.1 mM. The experiment is classed as functional. The method in brief:
as §1
Compound `Cc1nc(C)c(COC(=O)Cc2ccccc2)nc1C` gave a Pmax of 76.11%.
In the case of `COc1ccc(/C=C/C(=O)OCc2nc(C)c(C)nc2C)c(OC)c1`, the Pmax is listed as 70.16%.
Same read-out and setting: for `Cc1nc(C)c(COC(=O)c2cccnc2)nc1C` the value was 88.57%; for `COc1cc(/C=C/C(=O)OCc2nc(C)c(C)nc2C)ccc1O`, 83.87%; for `Cc1nc(C)c(COC(=O)C(C)(C)Oc2ccc(Cl)cc2)nc1C`, 87.85%.
Same read-out and setting: for `CC(=O)Oc1ccccc1C(=O)OCc1nc(C)c(C)nc1C` the value was 70.88%; for `COc1cc(C(=O)OCc2nc(C)c(C)nc2C)cc(OC)c1OC`, 45.8%.
The compound `COc1ccc(C(=O)OCc2nc(C)c(C)nc2C)cc1` returned a Pmax of 66.04%.
Same read-out and setting: for `Cc1nc(C)c(COC(=O)CCc2ccccc2)nc1C` the value was 80.54%; for `Cc1nc(C)c(COC(=O)c2ccc(Cl)cc2)nc1C`, 82.55%; for `Cc1nc(C)c(COC(=O)c2cccc(Cl)c2)nc1C`, 59.32%.
`COc1ccc(C(=O)OCc2nc(C)c(C)nc2C)cc1OC` showed a Pmax of 52.95%.
Still for that read-out and setting: for `COc1ccc(/C=C/C(=O)OCc2nc(C)c(C)nc2C)cc1` the value was 75.45%.
`COc1ccccc1C(=O)OCc1nc(C)c(C)nc1C` had a Pmax of 71.95%.

A further experiment relates to HUVEC. As to the kind of experiment: Maximum stimulation of proliferation rate of human umbilical vascular endothelial cells (HUVECs) by the compound at a concentration of 1.5 mM. The experiment is classed as functional. A digest of the protocol: as §1
Turning to `Cc1nc(C)c(COC(=O)c2ccccc2I)nc1C`, the Pmax is given as 61.36%.

A further experiment relates to HUVEC. As to the kind of experiment: Maximum stimulation of proliferation rate of human umbilical vascular endothelial cells (HUVECs) by the compound at a concentration of 0.1-1.5 mM; NA is not active. The experiment is classed as functional, cell-based. A digest of the protocol:
as §1
For `Cc1nc(C)c(COC(=O)c2ccc(Br)cc2Br)nc1C`, the Pmax result is “inactive”.
As to `Cc1nc(C)c(COC(=O)c2ccc(Br)cc2)nc1C`, the Pmax entry was “inactive”.

Values taken from ChEMBL document CHEMBL1136075, “Synthesis of the novel liqustrazine derivatives and Their protective effect on injured vascular endothelial cell damaged by hydrogen peroxide” (2003).
